Experimental data: ChEMBL document CHEMBL3244416, “Structural requirements for progestational activity. Synthesis and properties of rac-8alpha,9beta,10alpha,14beta-progesterone” (1979)

Assays:
[1] = tested on: Oryctolagus cuniculus; experiment: Progestational activity in rabbit assessed as mean uterine weight at 0.2 mg, sc by Clauberg assay; format: functional
Procedure, shortened: (§1)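 Modified Clauberg assay in rabbits, 2 animals per dose group, with the total dose given by subcutaneous injection. Uterine progestational proliferation was scored histologically by McPhail's method and reported as the range and mean proliferation index. Uterine weight was reported as the group mean.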

[2] = tested on: Oryctolagus cuniculus; experiment: Progestational activity in rabbit assessed as mean uterine weight at 0.5 mg, sc by Clauberg assay; format: functional; procedure, shortened: as §1
[3] = tested on: Oryctolagus cuniculus; experiment: Progestational activity in rabbit assessed as range of proliferation index at 0.2 mg, sc by Clauberg assay relative to control; format: functional; procedure, shortened: as §1
[4] = tested on: Oryctolagus cuniculus; experiment: Progestational activity in rabbit assessed as range of proliferation index at 0.5 mg, sc by Clauberg assay relative to control; format: functional; procedure, shortened: as §1
[5] = tested on: Oryctolagus cuniculus; experiment: Progestational activity in rabbit assessed as mean proliferation index at 0.2 mg, sc by Clauberg assay relative to control; format: functional; procedure, shortened: as §1
[6] = tested on: Oryctolagus cuniculus; experiment: Progestational activity in rabbit assessed as mean proliferation index at 0.5 mg, sc by Clauberg assay relative to control; format: functional; procedure, shortened: as §1
[7] = tested on: Oryctolagus cuniculus; experiment: Progestational activity in rabbit assessed as mean uterine weight at 0.4 mg, sc by Clauberg assay; format: functional; procedure, shortened: as §1
[8] = tested on: Oryctolagus cuniculus; experiment: Progestational activity in rabbit assessed as mean uterine weight at 4 mg, sc by Clauberg assay; format: functional; procedure, shortened: as §1
[9] = tested on: Oryctolagus cuniculus; experiment: Progestational activity in rabbit assessed as range of proliferation index at 0.4 mg, sc by Clauberg assay relative to control; format: functional; procedure, shortened: as §1
[10] = tested on: Oryctolagus cuniculus; experiment: Progestational activity in rabbit assessed as range of proliferation index at 4 mg, sc by Clauberg assay relative to control; format: functional; procedure, shortened: as §1
[11] = tested on: Oryctolagus cuniculus; experiment: Progestational activity in rabbit assessed as mean proliferation index at 0.4 mg, sc by Clauberg assay relative to control; format: functional; procedure, shortened: as §1
[12] = tested on: Oryctolagus cuniculus; experiment: Progestational activity in rabbit assessed as mean proliferation index at 4 mg, sc by Clauberg assay relative to control; format: functional; procedure, shortened: as §1
[13] = molecular target: T1, Progesterone receptor (Oryctolagus cuniculus) (UniProt P06186); experiment: Displacement of [3H]-progesterone from progesterone receptor in rabbit uterine cytosol relative to progesterone; conditions: Uterus
T1 sequence (whole entry): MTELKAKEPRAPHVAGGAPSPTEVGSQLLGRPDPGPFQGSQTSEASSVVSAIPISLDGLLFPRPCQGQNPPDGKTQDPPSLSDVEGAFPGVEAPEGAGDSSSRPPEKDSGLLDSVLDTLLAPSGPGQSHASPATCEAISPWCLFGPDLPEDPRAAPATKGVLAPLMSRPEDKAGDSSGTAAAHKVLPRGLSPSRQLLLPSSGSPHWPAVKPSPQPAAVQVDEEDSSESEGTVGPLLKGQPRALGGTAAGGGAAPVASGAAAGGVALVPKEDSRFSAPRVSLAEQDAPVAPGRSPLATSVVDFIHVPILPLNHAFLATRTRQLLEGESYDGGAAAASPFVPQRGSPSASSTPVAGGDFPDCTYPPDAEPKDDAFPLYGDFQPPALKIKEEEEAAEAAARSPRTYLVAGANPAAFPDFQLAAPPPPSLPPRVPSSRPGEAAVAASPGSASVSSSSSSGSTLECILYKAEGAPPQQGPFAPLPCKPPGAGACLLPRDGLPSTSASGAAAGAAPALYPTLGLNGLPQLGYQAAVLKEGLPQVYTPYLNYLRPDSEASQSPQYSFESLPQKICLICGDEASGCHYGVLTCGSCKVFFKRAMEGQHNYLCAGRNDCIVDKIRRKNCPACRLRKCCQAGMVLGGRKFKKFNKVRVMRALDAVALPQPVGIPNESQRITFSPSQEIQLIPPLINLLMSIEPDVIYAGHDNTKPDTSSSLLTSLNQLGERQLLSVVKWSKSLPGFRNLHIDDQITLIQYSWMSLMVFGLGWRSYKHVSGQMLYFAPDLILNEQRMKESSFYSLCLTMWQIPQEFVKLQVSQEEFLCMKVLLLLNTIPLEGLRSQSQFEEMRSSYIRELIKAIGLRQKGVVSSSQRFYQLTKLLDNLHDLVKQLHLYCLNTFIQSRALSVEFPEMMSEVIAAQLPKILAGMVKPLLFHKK

SMILES	Activity [1] [g]	Activity [2] [g]	Ratio [3]	Ratio [4]	Ratio [5]	Ratio [6]	Activity [7] [g]	Activity [8] [g]	Ratio [9]	Ratio [10]	Ratio [11]	Ratio [12]	RBA [13] [%]
CC(=O)[C@H]1CC[C@H]2[C@@H]3CCC4=CC(=O)CC[C@]4(C)[C@H]3CC[C@]12C [PROGESTERONE]	1.49	2.34	0.5	3.5	0.75	3.5	–	–	–	–	–	–	–
CC(=O)[C@H]1CC[C@@H]2[C@H]3CCC4=CC(=O)CC[C@@]4(C)[C@@H]3CC[C@]12C (racemic)	–	–	–	–	–	–	0.79	1.24	0	1	0	2	2
